Measurements from ChEMBL document CHEMBL1155347, “Synthesis and antimicrobial activities of novel quinoline derivatives carrying 1,2,4-triazole moiety” (2009).
In brackets after ≈: the same amount, converted by molar mass.

Experiments:
Type in all cases: functional
Escherichia coli [1] = experiment: Antibacterial activity against Escherichia coli ATCC 25922 after 16 to 18 hrs by serial plate dilution method
Outline: (§1)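 Drug serially diluted in Mueller–Hinton broth in tubes, adjusted to pH 5.0 with phosphate buffer. Inoculated with standardized bacterial suspension and incubated 16–18 h at 37 °C. MIC taken as lowest concentration with no visible growth.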

Aspergillus flavus [2] = experiment: Antifungal activity against Aspergillus flavus NCIM 524 at MIC after 3 to 4 days by agar well diffusion method
Outline: (§2)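 Sabouraud agar (peptone, D-glucose, agar; pH 5.7) seeded with spore suspension made by transferring a loopful of fungus to 3 mL normal saline. Excess decanted, plates dried 1 h at 37 °C. Compounds in DMSO at MIC added to punched wells; DMSO control. Triplicate plates kept 3–4 days at 37 °C.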

Aspergillus fumigatus [3] = experiment: Antifungal activity against Aspergillus fumigatus NCIM 902 at MIC after 3 to 4 days by agar well diffusion method; outline: as §2
Klebsiella pneumoniae [4] = experiment: Antibacterial activity against recultured Klebsiella pneumoniae after 16 to 18 hrs by serial plate dilution method; outline: as §1
Talaromyces marneffei [5] = experiment: Antifungal activity against recultured Penicillium marneffei at MIC after 3 to 4 days by agar well diffusion method; outline: as §2
Pseudomonas aeruginosa [6] = experiment: Antibacterial activity against Pseudomonas aeruginosa ATCC 27853 at MIC after 3 to 4 days by agar well diffusion method
Talaromyces marneffei [7] = experiment: Antifungal activity against recultured Penicillium marneffei by serial plate dilution method
Klebsiella pneumoniae [8] = experiment: Antibacterial activity against recultured Klebsiella pneumoniae at MIC after 3 to 4 days by agar well diffusion method
Staphylococcus aureus [9] = experiment: Antibacterial activity against Staphylococcus aureus ATCC 25923 at MIC after 3 to 4 days by agar well diffusion method
Aspergillus fumigatus [10] = experiment: Antifungal activity against Aspergillus fumigatus NCIM 902 by serial plate dilution method
Pseudomonas aeruginosa [11] = experiment: Antibacterial activity against Pseudomonas aeruginosa ATCC 27853 after 16 to 18 hrs by serial plate dilution method; outline: as §1
Staphylococcus aureus [12] = experiment: Antibacterial activity against Staphylococcus aureus ATCC 25923 after 16 to 18 hrs by serial plate dilution method; outline: as §1
Escherichia coli [13] = experiment: Antibacterial activity against Escherichia coli ATCC 25922 at MIC after 3 to 4 days by agar well diffusion method
Aspergillus flavus [14] = experiment: Antifungal activity against Aspergillus flavus NCIM 524 by serial plate dilution method
[15] = tested on: Trichophyton mentagrophytes; experiment: Antifungal activity against recultured Trichophyton mentagrophytes at MIC after 3 to 4 days by agar well diffusion method; outline: as §2
[16] = tested on: Trichophyton mentagrophytes; experiment: Antifungal activity against recultured Trichophyton mentagrophytes by serial plate dilution method

| Compound | MIC (Escherichia coli [1]) [µg/mL] | inhibition zone (IZ) (Aspergillus flavus [2]) [mm] | inhibition zone (IZ) (Aspergillus fumigatus [3]) [mm] | MIC (Klebsiella pneumoniae [4]) [µg/mL] | inhibition zone (IZ) (Talaromyces marneffei [5]) [mm] | inhibition zone (IZ) (Pseudomonas aeruginosa [6]) [mm] | MIC (Talaromyces marneffei [7]) [µg/mL] | inhibition zone (IZ) (Klebsiella pneumoniae [8]) [mm] | inhibition zone (IZ) (Staphylococcus aureus [9]) [mm] | MIC (Aspergillus fumigatus [10]) [µg/mL] | MIC (Pseudomonas aeruginosa [11]) [µg/mL] | MIC (Staphylococcus aureus [12]) [µg/mL] | inhibition zone (IZ) (Escherichia coli [13]) [mm] | MIC (Aspergillus flavus [14]) [µg/mL] | inhibition zone (IZ) [15] [mm] | MIC [16] [µg/mL] |
| --- | --- | --- | --- | --- | --- | --- | --- | --- | --- | --- | --- | --- | --- | --- | --- | --- |
| COCCn1c(S)nnc1-c1cnc2c(C(F)(F)F)cccc2c1N1CCC(CCCO)CC1 | 6.25 (≈ 12.6 µM) | <10 | <10 | 50 (≈ 101 µM) | <10 | <10 | 50 (≈ 101 µM) | <10 | 16 | 50 (≈ 101 µM) | 50 (≈ 101 µM) | 6.25 (≈ 12.6 µM) | 20 | 50 (≈ 101 µM) | <10 | 50 (≈ 101 µM) |
| FC(F)(F)c1cccc2c(NC3CCCCC3)c(-c3nnc(S)n3-c3ccccc3)cnc12 | 6.25 (≈ 13.3 µM) | 16 | 16 | 6.25 (≈ 13.3 µM) | 16 | 16 | 6.25 (≈ 13.3 µM) | 16 | 16 | 6.25 (≈ 13.3 µM) | 6.25 (≈ 13.3 µM) | 6.25 (≈ 13.3 µM) | 20 | 6.25 (≈ 13.3 µM) | 20 | 6.25 (≈ 13.3 µM) |
| COCCn1c(S)nnc1-c1cnc2c(C(F)(F)F)cccc2c1Cl | 6.25 (≈ 16.1 µM) | 10 | 10 | 12.5 (≈ 32.2 µM) | 10 | 10 | 12.5 (≈ 32.2 µM) | 12 | 10 | 12.5 (≈ 32.2 µM) | 12.5 (≈ 32.2 µM) | 12.5 (≈ 32.2 µM) | 16 | 12.5 (≈ 32.2 µM) | 10 | 12.5 (≈ 32.2 µM) |
| CC(C)(C)CCNc1c(-c2nnc(S)n2-c2ccccc2)cnc2c(C(F)(F)F)cccc12 | 6.25 (≈ 13.3 µM) | 16 | 16 | 6.25 (≈ 13.3 µM) | 16 | 16 | 6.25 (≈ 13.3 µM) | 16 | 16 | 6.25 (≈ 13.3 µM) | 6.25 (≈ 13.3 µM) | 6.25 (≈ 13.3 µM) | 20 | 6.25 (≈ 13.3 µM) | 20 | 6.25 (≈ 13.3 µM) |
| FC(F)(F)c1cccc2c(N3CCN(C4CCCCC4)CC3)c(-c3nnc(S)n3-c3ccccc3)cnc12 | 6.25 (≈ 11.6 µM) | <10 | <10 | 50 (≈ 92.8 µM) | <10 | <10 | 50 (≈ 92.8 µM) | <10 | <10 | 50 (≈ 92.8 µM) | 50 (≈ 92.8 µM) | 50 (≈ 92.8 µM) | 20 | 50 (≈ 92.8 µM) | <10 | 50 (≈ 92.8 µM) |
| OCCCC1CCN(c2c(-c3nnc(S)n3-c3ccccc3)cnc3c(C(F)(F)F)cccc23)CC1 | 12.5 (≈ 24.3 µM) | <10 | <10 | 50 (≈ 97.4 µM) | <10 | <10 | 50 (≈ 97.4 µM) | <10 | 16 | 50 (≈ 97.4 µM) | 50 (≈ 97.4 µM) | 6.25 (≈ 12.2 µM) | 16 | 50 (≈ 97.4 µM) | <10 | 50 (≈ 97.4 µM) |
| Oc1c(-c2nnc(S)n2Cc2ccccc2)cnc2c(C(F)(F)F)cccc12 | 50 (≈ 124 µM) | <10 | <10 | 50 (≈ 124 µM) | <10 | <10 | 50 (≈ 124 µM) | <10 | <10 | 50 (≈ 124 µM) | 50 (≈ 124 µM) | 50 (≈ 124 µM) | <10 | 50 (≈ 124 µM) | <10 | 50 (≈ 124 µM) |
| Oc1c(-c2nnc(S)n2-c2ccccc2)cnc2c(C(F)(F)F)cccc12 | 6.25 (≈ 16.1 µM) | 16 | 16 | 6.25 (≈ 16.1 µM) | 16 | 16 | 6.25 (≈ 16.1 µM) | 16 | 16 | 6.25 (≈ 16.1 µM) | 6.25 (≈ 16.1 µM) | 6.25 (≈ 16.1 µM) | 20 | 6.25 (≈ 16.1 µM) | 20 | 6.25 (≈ 16.1 µM) |
